Experimental data published in ChEMBL document CHEMBL4028851, “Discovery of Potent Small-Molecule Inhibitors of Ubiquitin-Conjugating Enzyme UbcH5c from α-Santonin Derivatives” (J Med Chem, 2017).
Calls of active or inactive are those of the source. The rule behind the calls is not given here.

Tests used:
[1] = Clearance in Sprague-Dawley rat at 1 mg/kg, iv by LC-MS/MS analysis; format: ADME, organism-based; details: in vivo
Outline: (§1)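 Male Sprague-Dawley rats (about 200‒220 g; n = 6) were fasted overnight and given a single 1 mg/kg iv dose in DMSO:castor oil:saline (3:3:94). Blood was sampled from the orbital artery into heparin tubes. Plasma was analysed by LC/MS/MS (ESI, MRM), and parameters came from noncompartmental analysis. Values are mean ± SD.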

[2] = AUC (0 to infinity) in Sprague-Dawley rat at 1 mg/kg, iv by LC-MS/MS analysis; format: ADME, organism-based; design: dose 1 mg/kg, time infinity, route intravenous; details: in vivo
[3] = Half life in Sprague-Dawley rat at 1 mg/kg, iv by LC-MS/MS analysis; format: ADME, organism-based; details: in vivo; outline: as §1
[4] = target: Ubiquitin-conjugating enzyme E2 L3 (Homo sapiens) (UniProt P68036); experiment: Inhibition of UbcH7 (unknown origin) at 2.5 to 10 uM preincubated for 15 mins followed by E1, Ub and ATP addition measured after 40 mins by Western blot analysis
[5] = target: T1, Ubiquitin-conjugating enzyme E2 C (Homo sapiens) (UniProt O00762); experiment: Inhibition of UbcH10 (unknown origin) at 2.5 to 10 uM preincubated for 15 mins followed by E1, Ub and ATP addition measured after 40 mins by Western blot analysis
T1 sequence (whole entry): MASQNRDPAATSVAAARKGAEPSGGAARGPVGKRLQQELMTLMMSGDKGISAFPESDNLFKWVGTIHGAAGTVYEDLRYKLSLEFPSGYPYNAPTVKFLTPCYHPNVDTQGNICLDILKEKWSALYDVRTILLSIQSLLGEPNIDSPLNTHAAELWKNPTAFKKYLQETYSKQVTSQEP

[6] = target: T2, Ubiquitin-conjugating enzyme E2 K (Homo sapiens) (UniProt P61086); experiment: Inhibition of E2-25K (unknown origin) at 2.5 to 10 uM preincubated for 15 mins followed by E1, Ub and ATP addition measured after 40 mins by Western blot analysis
T2 sequence (whole entry): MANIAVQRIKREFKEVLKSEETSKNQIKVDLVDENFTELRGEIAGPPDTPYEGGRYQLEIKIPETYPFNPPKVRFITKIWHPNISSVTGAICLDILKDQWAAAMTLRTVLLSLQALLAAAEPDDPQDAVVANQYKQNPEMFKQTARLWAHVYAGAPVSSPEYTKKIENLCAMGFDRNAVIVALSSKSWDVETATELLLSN

[7] = target: Ubiquitin-conjugating enzyme E2 D3 (Mus musculus) (UniProt P61079); experiment: Inhibition of UbcH5c in mouse b.End3 cells assessed as decrease in TNF-alpha-mediated IkB-alpha phosphorylation preincubated for 2 hrs followed by TNF-alpha stimulation for 20 mins by Western blot analysis; format: cell-based
Outline: (§2)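 bEnd.3 cells (DMEM, 10% FBS) were pretreated with compound at 2.5, 5 or 10 µM for 2 h, then stimulated with 20 ng/mL TNF-α (15 min in the methods, 20 min in the legend). Lysates were run on 10% SDS-PAGE and immunoblotted for phospho-IκBα, IκBα, phospho-p65 and p65, with GAPDH as loading control.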

[8] = target: Ubiquitin-conjugating enzyme E2 D3 (Mus musculus) (UniProt P61079); experiment: Inhibition of UbcH5c in mouse b.End3 cells assessed as decrease in TNF-alpha-mediated IkB-alpha degradation preincubated for 2 hrs followed by TNF-alpha stimulation for 20 mins by Western blot analysis; format: cell-based; outline: as §2
[9] = target: Ubiquitin-conjugating enzyme E2 D3 (Mus musculus) (UniProt P61079); experiment: Inhibition of UbcH5c in mouse b.End3 cells assessed as decrease in TNF-alpha-mediated p65 phosphorylation preincubated for 2 hrs followed by TNF-alpha stimulation for 20 mins by Western blot analysis; format: cell-based; outline: as §2
[10] = target: Ubiquitin-conjugating enzyme E2 D1 (Homo sapiens) (UniProt P51668); experiment: Inhibition of UbcH5a (unknown origin) at 2.5 to 10 uM preincubated for 15 mins followed by E1, Ub and ATP addition measured after 40 mins by Western blot analysis
[11] = target: Ubiquitin-conjugating enzyme E2 D2 (Homo sapiens) (UniProt P62837); experiment: Inhibition of UbcH5b (unknown origin) at 2.5 to 10 uM preincubated for 15 mins followed by E1, Ub and ATP addition measured after 40 mins by Western blot analysis
[12] = Tmax in Sprague-Dawley rat at 5 mg/kg, po via gavage by LC-MS/MS analysis; format: ADME, organism-based; details: in vivo
Outline: (§3)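 Male Sprague-Dawley rats (about 200‒220 g; n = 6) were fasted overnight and gavaged with 5 mg/kg as a suspension in 0.5% methylcellulose. Blood was taken from the orbital artery at 0.083–24 h into heparin tubes. Plasma was quantified by LC/MS/MS (ESI, MRM), with noncompartmental analysis. Bioavailability was referenced to a 1 mg/kg iv dose. Values are mean ± SD.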

[13] = Cmax in Sprague-Dawley rat at 5 mg/kg, po via gavage by LC-MS/MS analysis; format: ADME, organism-based; design: dose 5 mg/kg, route oral; details: in vivo; outline: as §3
[14] = Half life in Sprague-Dawley rat at 5 mg/kg, po via gavage by LC-MS/MS analysis; format: ADME, organism-based; details: in vivo; outline: as §3
[15] = AUC (0 to infinity) in Sprague-Dawley rat at 5 mg/kg, po via gavage by LC-MS/MS analysis; format: ADME, organism-based; design: dose 5 mg/kg, time infinity, route oral; details: in vivo
Outline: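 Male Sprague-Dawley rats (about 200‒220 g), n = 6, fasted overnight; single oral gavage at 5 mg/kg as a suspension in 0.5% methylcellulose. Blood was drawn from the orbital artery into heparin tubes at 0.083–24 h. Plasma was analysed by LC/MS/MS (ESI, MRM). AUC(0-∞) came from noncompartmental analysis, reported as mean ± SD of six rats.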

[16] = Half life in rat whole blood at 5 uM; format: ADME
Outline: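 Compound (5 µM final, from a 25 mM DMSO stock) was incubated at 37 °C in rat plasma (0–90 min) or rat whole blood (0, 5, 10, 30, 60, 90 min). Reactions were quenched with ice-cold acetonitrile, centrifuged, and the supernatants analysed.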

[17] = test system: Rattus norvegicus; experiment: Antiarthritic activity in Wistar rat Freund's adjuvant-induced arthritis model assessed as reduction in hind paw swelling at 5 to 20 mg/kg, po qd administered on day 10 to 20 postimmunization measured every 2 to 3 days during compound dosing; format: functional, organism-based
Outline: (§4)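 Adjuvant arthritis was induced by intradermal CFA (0.1 mL) into the base of the left hind paw (day 0), with a boost 10 days later. Rats were dosed orally once daily at 5 or 20 mg/kg from day 10 to day 20, with 10 rats per group. Vehicle controls received 0.3% sodium carboxymethylcellulose. Two blinded observers scored the animals every 2 or 3 days. Data are mean ± S.E.M.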

[18] = test system: Rattus norvegicus; experiment: Antiarthritic activity in Wistar rat Freund's adjuvant-induced arthritis model assessed as protection against body weight loss at 5 to 20 mg/kg, po qd administered on day 10 to 20 postimmunization measured every 2 to 3 days during compound dosing; format: functional, organism-based; outline: as §4
[19] = target: Ubiquitin-conjugating enzyme E2 D3 (Mus musculus) (UniProt P61079); experiment: Inhibition of UbcH5c in mouse b.End3 cells assessed as decrease in TNF-alpha-mediated IkB-alpha phosphorylation at 10 uM preincubated for 2 hrs followed by TNF-alpha stimulation for 20 mins by Western blot analysis; format: cell-based; outline: as §2
[20] = target: Ubiquitin-conjugating enzyme E2 D3 (Mus musculus) (UniProt P61079); experiment: Inhibition of UbcH5c in mouse b.End3 cells assessed as decrease in TNF-alpha-mediated IkB-alpha degradation at 10 uM preincubated for 2 hrs followed by TNF-alpha stimulation for 15 mins by Western blot analysis

Sequence of Ubiquitin-conjugating enzyme E2 D3 (Mus musculus) (P61079 whole entry, looked up): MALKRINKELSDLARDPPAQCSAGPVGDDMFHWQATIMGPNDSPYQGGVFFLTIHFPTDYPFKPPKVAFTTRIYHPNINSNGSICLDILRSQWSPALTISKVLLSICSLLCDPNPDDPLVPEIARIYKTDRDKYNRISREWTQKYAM
Sequence of Ubiquitin-conjugating enzyme E2 D1 (Homo sapiens) (P51668 whole entry): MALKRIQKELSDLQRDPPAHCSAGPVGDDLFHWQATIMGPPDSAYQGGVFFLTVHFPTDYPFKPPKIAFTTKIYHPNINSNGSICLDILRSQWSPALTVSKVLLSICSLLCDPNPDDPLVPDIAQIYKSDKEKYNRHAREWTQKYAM
Sequence of Ubiquitin-conjugating enzyme E2 D2 (Homo sapiens) (P62837 whole entry, looked up): as the sequence (P61079 whole entry, looked up) above, with N7H, S11N, D132E, S138A counted along it
Sequence of Ubiquitin-conjugating enzyme E2 L3 (Homo sapiens) (P68036 whole entry): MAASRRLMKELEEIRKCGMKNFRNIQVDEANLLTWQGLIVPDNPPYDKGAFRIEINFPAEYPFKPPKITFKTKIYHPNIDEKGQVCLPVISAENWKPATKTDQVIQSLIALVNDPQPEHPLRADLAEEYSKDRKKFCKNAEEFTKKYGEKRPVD

clearance [1]: 41.3 mL/min/kg
AUC(0-inf) [2]: 408 ng·h/mL
half-life [3]: 1.76 h
inhibition [4]: Active
inhibition [5]: Active
inhibition [6]: inactive
inhibition [7]: Dose-dependent effect
inhibition [8]: Dose-dependent effect
inhibition [9]: Dose-dependent effect
inhibition [10]: Active
inhibition [11]: Active
Tmax [12]: 3.83 h
Cmax [13]: 42.2 ng/mL
half-life [14]: 2.86 h
AUC(0-inf) [15]: 314 ng·h/mL
half-life at 5 µM [16]: 0.663 h
inhibition [19]: Active
inhibition [20]: Active
Compound: C=C1C(=O)O[C@H]2c3c(C)c(OCc4ccccc4Br)cc(C)c3CC[C@@H]12
Activity [17]: Active
Activity [18]: inactive
